The record followed here is ChEMBL document CHEMBL1121717, “Tetrahydro-2-benzoxepins: a novel family of hypotensives” (1981).

Assay [1] relates to Felis catus. Kind of assay: Effect of compound on blood pressure was measured in baroreceptor denervated cats at time 0 min, after iv administration of 1.0 mg/kg. It is filed as functional. The method in brief:
(§1)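 Cats of either sex anesthetized i.p. with sodium diallylbarbituric acid (60 mg/kg) plus urethane (240 mg/kg), placed in stereotaxic frame, tracheal tube inserted; femoral artery cannulated for arterial pressure, femoral vein for drug. Sympathetic activity recorded from preganglionic splanchnic nerve. 1.0 mg/kg iv; n = 6 treated, n = 8 vehicle; MAP, HR and % SNA (0 min = 100) read at 0–60 min; mean ± error.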

The test system of assay [2] is Felis catus. Kind of assay: Effect of compound on blood pressure was measured in baroreceptor denervated cats at time 10min, after iv administration of 1.0 mg/kg. It is filed as functional. Put shortly: as §1
Assay [3] relates to Felis catus. Kind of assay: Effect of compound on blood pressure was measured in baroreceptor denervated cats at time 20min, after iv administration of 1.0 mg/kg. It counts as functional. The method in brief:
as §1

The test system of assay [4] is Felis catus. The experiment in a line: Effect of compound on blood pressure was measured in baroreceptor denervated cats at time 5min, after iv administration of 1.0 mg/kg. It is filed as functional. Put shortly: as §1
The subject of assay [5] is Felis catus. The experiment in a line: Effect of compound on blood pressure was measured in baroreceptor denervated cats at time 60min, after iv administration of 1.0 mg/kg. It is filed as functional. Put shortly:
as §1

Assay [6] deals with Felis catus. Kind of assay: Effect of compound on sympathetic nerve activity was measured in baroreceptor denervated cats at time 0min, after iv administration of 1.0 mg/kg. It is filed as functional. The method in brief:
as §1

Assay [7] has as its system Felis catus. The experiment in a line: Effect of compound on sympathetic nerve activity was measured in baroreceptor denervated cats at time 10min, after iv administration of 1.0 mg/kg. It is filed as functional. The method in brief: as §1
The test system of assay [8] is Felis catus. Kind of assay: Effect of compound on sympathetic nerve activity was measured in baroreceptor denervated cats at time 20min, after iv administration of 1.0 mg/kg. It counts as functional. Put shortly:
as §1

Assay [9] has as its system Felis catus. The experiment in a line: Effect of compound on sympathetic nerve activity was measured in baroreceptor denervated cats at time 40min, after iv administration of 1.0 mg/kg. It is filed as functional. Put shortly: as §1
For assay [10], the system named is Felis catus. The experiment in a line: Effect of compound on sympathetic nerve activity was measured in baroreceptor denervated cats at time 5min, after iv administration of 1.0 mg/kg. It is filed as functional. The method in brief:
as §1

Assay [11] concerns Felis catus. Kind of assay: Effect of compound on sympathetic nerve activity was measured in baroreceptor denervated cats at time 60min, after iv administration of 1.0 mg/kg. It is filed as functional. Put shortly: as §1
The subject of assay [12] is Felis catus. The experiment in a line: Effect of compound on heart rate was measured in baroreceptor denervated cats at time 0min, after iv administration of 1.0 mg/kg. It is filed as functional. The method in brief:
as §1

Assay [13] deals with Felis catus. Kind of assay: Effect of compound on heart rate was measured in baroreceptor denervated cats at time 10min, after iv administration of 1.0 mg/kg. It counts as functional. Put shortly: as §1
The test system of assay [14] is Felis catus. Kind of assay: Effect of compound on heart rate was measured in baroreceptor denervated cats at time 20min, after iv administration of 1.0 mg/kg. It counts as functional. Put shortly: as §1
For assay [15], the system named is Felis catus. The experiment in a line: Effect of compound on heart rate was measured in baroreceptor denervated cats at time 40min, after iv administration of 1.0 mg/kg. It is filed as functional. Put shortly: as §1
In assay [16] the test system is Felis catus. The experiment in a line: Effect of compound on heart rate was measured in baroreceptor denervated cats at time 5min, after iv administration of 1.0 mg/kg. It counts as functional. Put shortly: as §1
The subject of assay [17] is Felis catus. Kind of assay: Effect of compound on heart rate was measured in baroreceptor denervated cats at time 60min, after iv administration of 1.0 mg/kg. It is filed as functional. Put shortly:
as §1

For assay [18], the system named is Rattus norvegicus. Kind of assay: Oral hypotensive activity of compound was tested in conscious rats after oral administration at 5 mg/Kg dose; -24/-9. It counts as functional, organism-based.
In assay [19] the test system is Rattus norvegicus. The experiment in a line: Oral hypotensive activity of compound was tested in conscious rats after oral administration at 50 mg/Kg dose; -49/-52. It counts as functional, organism-based.
Assay [20] has as its system Felis catus. The experiment in a line: Effect of compound on blood pressure was measured in baroreceptor denervated cats at time 40min, after iv administration of 1.0 mg/kg. It is filed as functional. The method in brief:
as §1

Calls of active or inactive are those of the source. No cut-off for these calls is given here.

As for `COc1cc2c(cc1OC)C(CCN1CCN(c3ccc(F)cc3)CC1)OCCC2.Cl` (stereo not given), the MAP in the assay with Felis catus [1] was determined as 131; with Felis catus [2], 85; in the assay with Felis catus [3], 95; in the assay on Felis catus [4], 75; with Felis catus [5] it was 109; in the assay with Felis catus [20], 107. In addition, the SNA was 100% in the assay with Felis catus [6]; 76% in the assay on Felis catus [7]; 86% in the assay with Felis catus [8]; 88% with Felis catus [9]; 72% in the assay with Felis catus [10]; 96% in the assay with Felis catus [11]. In addition, the HR in the assay with Felis catus [12] stood at 229; with Felis catus [13], 230; in the assay on Felis catus [14] it was 230; in the assay with Felis catus [15] it was 231; in the assay with Felis catus [16], 229; with Felis catus [17], 232. In addition, the Delta blood pressure result with Rattus norvegicus [18] and in the assay with Rattus norvegicus [19] was “Active” each time.
